# Source: PubChem BioAssay
# Values without a mark were called inactive. Active and inactive are the calls of the source.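 How the source made its calls: active means growth inhibition above a set limit, 3 SD over mean compound inhibition, in both replicates (cut at about 43% in these data); inconclusive means above the limit in only one replicate; inactive means at or below the limit in both replicates.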
# Assay: S. cerevisiae growth inhibition in restrictive medium, OD615, pilot screen, restrictive growth control, yeast lifespan reduction project (AID 706)
# Conditions: OD615, 48 h, at 10 µM, stronger effect = higher value
# Procedure, shortened: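 Material: modified S. cerevisiae; buffer or medium: CSMM-D glucose medium; doses: one concentration, 10 µM final, 0.25% DMSO; incubation: 48 h compound exposure at 30 °C; detection: optical density at 615 nm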
row,SMILES,growth inhibition
1,OC12CCCCC1C(c1ccccc1)NCC2 (stereo not given),-17.1%
2,c1ccc2sc(C3CCCNC3)nc2c1 (stereo not given),-19.7%
3,O=c1cccc2n1CC1CC2CN(c2ncnc3c2cnn3-c2ccccc2)C1 (stereo not given),-18.5%
4,Nc1ccc(S(=O)(=O)N2CC3CC(C2)c2cccc(=O)n2C3)cc1 (stereo not given),1.35%
5,CC12CN3CC(C)(CN(C1)C3c1ccco1)C2=O (stereo not given),-8.04%
6,CC1=CC(=C2C(=O)NC(=O)NC2=O)C=C(C(F)(F)F)N1C(C)C,-9.69%
7,O=C(CN1CC(c2ccccc2)CC1=O)Nc1ccc(F)cc1 (stereo not given),-4.88%
8,CCCCCP(=O)(O)c1ccccc1,-13.1%
9,CCOC(=O)C1CCN(/C=C2/C(=O)NC(=O)N(c3ccc(OCC)cc3)C2=O)CC1,-20.2%
10,c1cncc(C2CCCCN2Cc2ccc3c(c2)OCO3)c1 (stereo not given),-13%
11,CC1(C)CN=C(Nc2ccc(F)c(F)c2)S1,-4.74%
12,CCCCCCOc1ccc(CN2CCN(CCO)CC2)cc1,2.46%
13,COc1cc(CN2CC3CC(C2)c2cccc(=O)n2C3)cc(OC)c1OC (stereo not given),-4.6%
14,O=C(c1ccc2c(c1)OCO2)N1CCC2(CC1)OCCO2,-4.21%
15,CN1CSC(=S)N(C)C1,63.5% (active)
16,O=C1CC(N2CC=C(c3ccccc3)CC2)C(=O)N1c1ccc(F)cc1 (stereo not given),-4.17%
17,Cc1ccc2occ(CN3CC4CC(C3)c3cccc(=O)n3C4)c(=O)c2c1 (stereo not given),-17.7%
18,Cn1c(O)c(C=Nc2ccc(Cl)cc2)c(=O)n(C)c1=O,-0.49%
19,O=c1c2ccccc2nc(-c2ccco2)n1-c1ccncc1,3.59%
20,CC1(C)C(c2ccccc2)=NC(c2cccnc2)=[N+]1[O-],-3.12%

row,SMILES,growth inhibition
1,COc1cccc(OCC(=O)N2CCN(C)CC2)c1,11.5%
2,Cc1ccc2c(c1)C1CN(C)CCC1N2C(=O)c1ccco1 (stereo not given),-12.5%
3,C=Cn1ccnc1P(=S)(c1c(C)nn(-c2ccccc2)c1C)c1nccn1C=C,13.2%
4,O=C(NC1(C(F)(F)F)Oc2ccccc2O1)N1CCC2(CC1)OCCO2,1.45%
5,NC(=O)CN1CC(c2ccccc2)CC1=O (stereo not given),-19.9%
6,O=c1cccc2n1CC1CC2CN(Cc2ccc3c(c2)OCO3)C1 (stereo not given),2.45%
7,O=C(Nc1ccccc1OC(=O)N1CCCCC1)N1CCCCC1,-4.06%
8,COC(=O)c1ccc(CN2CCN(Cc3ccccc3)CC2)cc1,-15.9%
9,Cc1cc(OCC(=O)OC(C)(C)C)c2c3c(c(=O)oc2c1)CCC3,-17%
10,O=C(CN1CCOCC1)c1ccc2cc[nH]c2c1,-1.26%
11,CN1CC=C(c2c[nH]c3ccccc23)CC1,10.4%
12,C=Cn1ccnc1P(=S)(c1ccn(C)c1)c1nccn1C=C,18.6%
13,C=Cn1ccnc1P(=S)(c1cc(N(CC)CC)ns1)c1nccn1C=C,21.8%
14,CC(C)NS(=O)(=O)c1ccc(OCC(=O)N2CCN(C)CC2)cc1,-2.15%
15,CCOC(=O)C1SC2(C(F)(F)C(F)F)CC1(O)c1c(c(OC)c3occc3c1OC)O2 (stereo not given),-26.4%
16,COc1cc2c(cc1OC)-c1c(OC)c(OC)cc3c1C(C2)N(C)CC3 (stereo not given),1.99%
17,C=Cn1ccnc1P(=S)(c1nccn1C=C)C1CCCCC1,-2.3%
18,CN1C(=O)C(Cc2cccs2)C(=O)N(C)C1=O,-4.64%
19,CN(C)C(=O)Oc1ccc(C(=O)c2ccccc2)cc1,5.16%
20,O/N=C/c1c[nH]c2ccccc12,0.865%
